Test results reported in ChEMBL document CHEMBL1144404, “Aminoimidazolylmethyluracil analogues as potent inhibitors of thymidine phosphorylase and their bioreductive nitroimidazolyl prodrugs” (J Med Chem, 2005).
pIC50: −log10 of the molar value.

Legend:
[1] = Half-life was measured in mice after intravenous administration of 2 mg/kg; assay type: ADME, organism-based; set-up: dose 2 mg/kg, route intravenous; details: mouse, in vivo
Method in brief: (§1)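 Mice given a single dose by ip (10 mg/kg), oral (20 mg/kg) or iv (2 mg/kg) route. Blood sampled over 24 h after dosing; plasma analysed for parent compound. PK parameters (Cmax, Tmax, AUC, T1/2, F, C0, Cl, Vdss) derived from plasma concentration-time profiles.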

[2] = Half-life was measured in mice after intraperitoneal administration of 10 mg/kg; assay type: ADME, organism-based; set-up: dose 10 mg/kg, route intraperitoneal; details: mouse, in vivo, ip; method in brief: as §1
[3] = Bioavailability in mouse (dose 10 mg/kg i.p.); assay type: ADME, organism-based; details: in vivo, ip; method in brief: as §1
[4] = Bioavailability in mouse (dose 2 mg/kg i.v.); assay type: ADME, organism-based; details: in vivo, iv; method in brief: as §1
[5] = Bioavailability in mouse (dose 20 mg/kg p.o.); assay type: ADME, organism-based; details: in vivo, po; method in brief: as §1
[6] = Steady state volume of distribution was measured in mice after intravenous administration of 2 mg/kg; assay type: ADME, organism-based; set-up: dose 2 mg/kg, route intravenous; details: mouse, in vivo, read-out: Vdss; method in brief: as §1
[7] = Concentration at time 0 was measured in mice after intravenous administration of 2 mg/kg; assay type: ADME, organism-based; set-up: dose 2 mg/kg, route intravenous; details: mouse, in vivo; method in brief: as §1
[8] = Area under concentration-time curve for the compound was measured in mice after intravenous administration of 2 mg/kg; assay type: ADME, organism-based; set-up: dose 2 mg/kg, route intravenous; details: mouse, in vivo; method in brief: as §1
[9] = Maximum plasma concentration in mice after oral administration of 20 mg/kg; assay type: ADME, organism-based; set-up: dose 20 mg/kg, route oral; details: mouse; method in brief: as §1
[10] = Area under concentration-time curve for the compound was measured in mice after intraperitoneal administration of 10 mg/kg; assay type: ADME, organism-based; set-up: dose 10 mg/kg, route intraperitoneal; details: mouse, in vivo, ip; method in brief: as §1
[11] = Maximum time to attain Cmax in mice after oral administration of 20 mg/kg; assay type: ADME, organism-based; set-up: dose 20 mg/kg, route oral; details: mouse, in vivo; method in brief: as §1
[12] = Half-life was measured in mice after oral administration of 20 mg/kg; assay type: ADME, organism-based; set-up: dose 20 mg/kg, route oral; details: mouse, in vivo; method in brief: as §1
[13] = Maximum concentration was measured in mice after intraperitoneal administration of 10 mg/kg; assay type: ADME, organism-based; set-up: dose 10 mg/kg, route intraperitoneal; details: mouse, in vivo, ip; method in brief: as §1
[14] = Area under concentration-time curve for the compound was measured in mice after oral administration of 20 mg/kg; assay type: ADME, organism-based; set-up: dose 20 mg/kg, route oral; details: mouse, in vivo; method in brief: as §1
[15] = Clearance at time 0 was measured in mice after intravenous administration of 2 mg/kg; assay type: ADME, organism-based; set-up: dose 2 mg/kg, route intravenous; details: mouse, in vivo; method in brief: as §1
[16] = Maximum time to attain Cmax in mice after intraperitoneal administration of 10 mg/kg; assay type: ADME, organism-based; set-up: dose 10 mg/kg, route intraperitoneal; details: mouse, in vivo, ip; method in brief: as §1
Thymidine phosphorylase [17] = target: T1, Thymidine phosphorylase (Homo sapiens, UniProt P19971); assay: Inhibitory concentration against human thymidine phosphorylase
T1 sequence (P19971 whole entry): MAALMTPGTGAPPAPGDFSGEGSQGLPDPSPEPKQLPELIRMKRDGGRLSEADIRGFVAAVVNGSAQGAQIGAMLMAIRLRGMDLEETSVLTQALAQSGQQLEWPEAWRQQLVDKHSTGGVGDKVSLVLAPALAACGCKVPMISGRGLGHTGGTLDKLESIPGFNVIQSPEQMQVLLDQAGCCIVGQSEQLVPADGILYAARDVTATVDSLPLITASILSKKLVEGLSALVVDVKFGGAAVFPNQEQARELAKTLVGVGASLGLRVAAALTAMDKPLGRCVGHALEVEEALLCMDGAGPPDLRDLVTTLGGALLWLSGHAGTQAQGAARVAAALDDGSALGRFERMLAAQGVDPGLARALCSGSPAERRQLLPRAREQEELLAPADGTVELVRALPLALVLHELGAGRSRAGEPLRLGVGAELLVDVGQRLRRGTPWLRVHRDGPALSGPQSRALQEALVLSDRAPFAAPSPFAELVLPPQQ

Thymidine phosphorylase [18] = target: Thymidine phosphorylase (Escherichia coli K-12, UniProt P07650); assay: Inhibitory concentration against thymidine phosphorylase of Escherichia coli
[19] = Maximum plasma concentration in mice after intraperitoneal administration of 10 mg/kg; assay type: ADME, organism-based; set-up: dose 10 mg/kg, route intraperitoneal; details: mouse, ip; method in brief: as §1

Thymidine phosphorylase (Escherichia coli K-12, UniProt P07650), sequence (P07650 whole entry): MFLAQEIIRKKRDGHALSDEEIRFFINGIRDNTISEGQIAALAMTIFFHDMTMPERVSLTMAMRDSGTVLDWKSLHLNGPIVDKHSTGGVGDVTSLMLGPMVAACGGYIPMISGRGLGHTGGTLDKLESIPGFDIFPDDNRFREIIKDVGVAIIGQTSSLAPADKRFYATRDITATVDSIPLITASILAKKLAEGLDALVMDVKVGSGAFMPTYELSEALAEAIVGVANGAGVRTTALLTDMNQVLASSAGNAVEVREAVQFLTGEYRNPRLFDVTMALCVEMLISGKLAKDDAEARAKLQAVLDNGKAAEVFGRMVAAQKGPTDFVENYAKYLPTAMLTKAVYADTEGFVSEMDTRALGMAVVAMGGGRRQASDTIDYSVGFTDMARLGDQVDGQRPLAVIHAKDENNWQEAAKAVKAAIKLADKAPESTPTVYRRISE

## Cl.N=C1CCCN1Cc1[nH]c(=O)[nH]c(=O)c1Cl [TIPIRACIL HYDROCHLORIDE]
[1]
  half-life: 6 min
[2]
  half-life: 48 min
[3]
  bioavailability: > 100%
[4]
  F: Not Active
[5]
  bioavailability: 52%
[6]
  Vd: 2.1 L/kg
[7]
  C0: 942 ng/mL
[8]
  AUC: 0.19 µg/h/mL
[9]
  Cmax: 391 ng/mL
[10]
  AUC: 1.658 µg/h/mL
[11]
  Tmax: 60 min
[12]
  half-life: 102 min
[13]
  Cmax: 4450 ng/mL
[14]
  AUC: 0.99 µg/h/mL
[15]
  clearance: > 72 mL/min/kg
[16]
  Tmax: 4.98 min

## O=[N+]([O-])c1cn(Cc2cc(O)nc(O)n2)cn1
Thymidine phosphorylase [17]
  pIC50: 3.30
Thymidine phosphorylase [18]
  pIC50: 4.86

## Nc1c[n+](Cc2nc(O)nc(O)c2Cl)c[nH]1
Thymidine phosphorylase [18]
  pIC50: 5.14

## O=c1[nH]c(Cn2cnc([N+](=O)[O-])c2)c(Cl)c(=O)[nH]1
Thymidine phosphorylase [17]
  pIC50: 3.70
Thymidine phosphorylase [18]
  pIC50: 5.15

## Nc1[nH]cc[n+]1Cc1[nH]c(=O)[nH]c(=O)c1Br
[1]
  half-life: 12 min
[2]
  half-life: 60 min
[3]
  bioavailability: 103%
[4]
  F: Not Active
[19]
  Cmax: 5080 ng/mL
[5]
  bioavailability: 33%
[6]
  Vd: 1.3 L/kg
[7]
  C0: 3750 ng/mL
[8]
  AUC: 0.292 µg/h/mL
[9]
  Cmax: 350 ng/mL
[10]
  AUC: 1.505 µg/h/mL
[11]
  Tmax: 60 min
[12]
  half-life: 132 min
[14]
  AUC: 0.968 µg/h/mL
[15]
  clearance: > 72 mL/min/kg
[16]
  Tmax: 5 min

## O=c1[nH]c(Cn2cnc([N+](=O)[O-])c2)c(Br)c(=O)[nH]1
Thymidine phosphorylase [17]
  pIC50: 3.74
Thymidine phosphorylase [18]
  pIC50: 5.18

## Nc1c[n+](Cc2cc(O)nc(O)n2)c[nH]1
Thymidine phosphorylase [17]
  pIC50: 3.84
Thymidine phosphorylase [18]
  pIC50: 3.99

## Nc1c[n+](Cc2nc(O)nc(O)c2Br)c[nH]1
Thymidine phosphorylase [18]
  pIC50: 5.19
